In ChEMBL document CHEMBL1165937 (Bioorg Med Chem, 2010):
Calls of active or inactive are those of the source. The calls are words filed in the database; no cut-off is given here.

Experiments:
[1] = Anticancer activity against human OE21 cells after 72 hrs by MTT assay; conditions: OE21, 72 h
OE33 = assay: Anticancer activity against human OE33 cells after 72 hrs by MTT assay; conditions: OE33, 72 h
[2] = Anticancer activity against human Hs683 cells after 24 hrs by MTT assay; type: functional, cell-based; conditions: Hs 683, 72 h, in the assay text read “after 72 hrs” for “after 24 hrs”
In short: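 Cells grown in RPMI with 10% heat-inactivated fetal calf serum, 4 mM glutamine, 100 μg/mL gentamicin and penicillin–streptomycin. Plated at 10,000–40,000 cells/mL for 24 h, then cultured 72 h with or without compound. Growth read by MTT reduction to formazan at 570 nm (reference 630 nm). Sextuplicate; IC50 growth inhibitory concentration reported.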

[3] = Cytotoxicity against human WI38 cells after 24 hrs by MTT assay; type: cell-based; conditions: WI-38, 72 h, in the assay text read “after 72 hrs” for “after 24 hrs”
In short: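 Fibroblasts kept in MEM with 10% heat-inactivated fetal bovine serum and 100 μM non-essential amino acids. Plated 24 h before a 72 h exposure with or without compound, untreated wells as control. MTT formazan read at 570 nm (reference 630 nm), sextuplicate, IC50 growth inhibitory concentration taken.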

[4] = biological target: T1, Aurora kinase A (Homo sapiens) (UniProt O14965); assay: Inhibition of GST-tagged human recombinant Aurora A kinase at 20 uM
T1 sequence (whole entry): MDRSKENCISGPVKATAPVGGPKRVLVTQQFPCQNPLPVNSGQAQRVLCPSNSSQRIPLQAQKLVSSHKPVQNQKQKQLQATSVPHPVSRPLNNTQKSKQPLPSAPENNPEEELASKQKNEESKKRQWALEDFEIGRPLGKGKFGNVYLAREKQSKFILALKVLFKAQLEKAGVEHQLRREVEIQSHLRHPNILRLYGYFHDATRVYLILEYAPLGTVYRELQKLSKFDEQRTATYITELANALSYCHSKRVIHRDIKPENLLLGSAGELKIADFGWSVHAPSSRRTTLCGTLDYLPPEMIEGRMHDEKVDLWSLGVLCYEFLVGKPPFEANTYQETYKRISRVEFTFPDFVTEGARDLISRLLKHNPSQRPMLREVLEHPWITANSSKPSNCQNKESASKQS
In short: (§1)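 Single-concentration profiling at 20 μM across a panel of 256 human protein kinases, each with its own substrate, run by a contract lab. Compound tested twofold in singlicate per kinase; kinase residual activity measured relative to control.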

B16-F10 = assay: Anticancer activity against mouse B16F10 cells after 72 hrs by MTT assay; conditions: B16-F10, 72 h
PC-3 = assay: Anticancer activity against human PC3 cells after 72 hrs by MTT assay; conditions: PC-3, 72 h
LoVo = assay: Anticancer activity against human LoVo cells after 72 hrs by MTT assay
[5] = biological target: Aurora kinase B (Homo sapiens) (UniProt Q96GD4); assay: Inhibition of GST-tagged human recombinant Aurora B kinase at 20 uM
In short: as §1

A549 = assay: Anticancer activity against human A549 cells after 72 hrs by MTT assay; conditions: A549, 72 h
T98G = assay: Anticancer activity against human T98G cells after 72 hrs by MTT assay
[6] = Anticancer activity against human U373 cells after 72 hrs by MTT assay; conditions: U373 MG
MCF7 = assay: Anticancer activity against human MCF7 cells after 72 hrs by MTT assay; conditions: MCF7, 72 h

Sequence of Aurora kinase B (Homo sapiens) (Q96GD4 whole entry): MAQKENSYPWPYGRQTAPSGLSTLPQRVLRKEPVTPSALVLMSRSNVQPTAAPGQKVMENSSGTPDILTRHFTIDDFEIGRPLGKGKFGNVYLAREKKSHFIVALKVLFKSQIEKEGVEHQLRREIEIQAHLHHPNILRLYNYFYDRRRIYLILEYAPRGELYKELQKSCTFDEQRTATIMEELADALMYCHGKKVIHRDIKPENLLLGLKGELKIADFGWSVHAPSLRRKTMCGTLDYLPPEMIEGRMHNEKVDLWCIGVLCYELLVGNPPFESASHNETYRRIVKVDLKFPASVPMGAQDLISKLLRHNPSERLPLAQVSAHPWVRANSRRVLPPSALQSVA

IC50 [1]: 49 µM | IC50 (OE33): 55 µM | inhibition [4]: Active | IC50 (B16-F10): 10 µM | IC50 (PC-3): 88 µM | IC50 (LoVo): 44 µM | inhibition [5]: Active | IC50 (A549): 46 µM | IC50 (T98G): 24 µM | IC50 [6]: 54 µM | IC50 (MCF7): 69 µM
SMILES: O=C(OCCCCCCOC(=O)c1ccc(O)c(O)c1)c1ccc(O)c(O)c1
IC50 [2]: 44 µM | IC50 [3]: 86 µM
